From ChEMBL document CHEMBL1136045, “Synthesis, in vitro receptor binding, and in vivo evaluation of fluorescein and carbocyanine peptide-based optical contrast agents” (J Med Chem, 2002) come the findings set out here.

One experiment deals with Somatostatin receptor. The experiment is described as follows: In vitro binding affinity of [111In]DTPA-[Y3]-octreotate to somatostatin receptor in the rat pancreatic tumor cell line, […]. In a few lines:
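Competition binding on CA20948 rat pancreatic cell membranes with the tracer [111In]-DTPA-[Y3]-octreotate and increasing concentrations of unlabeled competitor. Incubation 90 min at room temperature, then filtration and buffer washes. Filter-bound radioactivity was gamma-counted, and IC50 came from a four-parameter curve fit. Specific activity of the radiolabeled peptide was >1400 Ci/mmol.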

Experiment [1] has as its target Gastrin-releasing peptide receptor (Rattus norvegicus, UniProt P52500). The experiment is described as follows: In vitro binding affinity of [111In]DTPA-[Y4]-bombesin to bombesin receptor in the rat pancreatic acinar cell line, AR42J. In a few lines:
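Competition binding on AR42-J rat pancreatic acinar cell membranes (~50 μg/well) with the tracer [111In]-DTPA-[P1,Y4]-bombesin and increasing concentrations of cold competitor. Buffer was 50 mM Tris-HCl pH 7.4, 5 mM MgCl2, 0.2 mg/mL BSA. Incubation 90 min at room temperature, then filtration and washing. Bound radioactivity was gamma-counted, and IC50 came from a four-parameter fit.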

Chain of Gastrin-releasing peptide receptor (P52500 whole entry): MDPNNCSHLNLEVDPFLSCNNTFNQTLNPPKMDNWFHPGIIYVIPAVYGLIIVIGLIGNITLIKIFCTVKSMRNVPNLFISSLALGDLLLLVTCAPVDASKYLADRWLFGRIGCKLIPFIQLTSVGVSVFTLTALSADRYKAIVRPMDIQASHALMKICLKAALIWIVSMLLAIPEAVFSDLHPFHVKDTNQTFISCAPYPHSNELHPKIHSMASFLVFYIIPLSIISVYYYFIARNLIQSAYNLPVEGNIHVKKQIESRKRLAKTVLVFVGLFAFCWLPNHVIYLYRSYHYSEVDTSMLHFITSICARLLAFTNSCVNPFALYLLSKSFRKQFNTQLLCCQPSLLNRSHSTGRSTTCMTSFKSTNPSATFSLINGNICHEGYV

`C[C@@H](O)[C@H](NC(=O)[C@H]1CSSC[C@H](NC(=O)[C@@H](Cc2ccccc2)NC(=O)C(CCCCNC(=O)CN(CCN(CCN(CC(=O)O)CC(=O)O)CC(=O)O)CC(=O)O)/N=C(\S)Nc2ccc3c(c2)C(=O)OC32c3ccc(O)cc3Oc3cc(O)ccc32)C(=O)N[C@@H](Cc2ccc(O)cc2)C(=O)N[C@H](Cc2c[nH]c3ccccc23)C(=O)N[C@@H](CCCCN)C(=O)N[C@H]([C@@H](C)O)C(=O)N1)C(=O)O` (some centres undefined) gave an IC50 at Somatostatin receptor of 71.3 nM.

As for `C[C@@H](O)[C@H](NC(=O)[C@H]1CSSC[C@H](NC(=O)[C@H](N)Cc2ccccc2)C(=O)N[C@@H](Cc2ccc(O)cc2)C(=O)N[C@H](Cc2c[nH]c3ccccc23)C(=O)N[C@@H](CCCCN)C(=O)N[C@H]([C@@H](C)O)C(=O)N1)C(=O)O`, the IC50 on Somatostatin receptor came out at 0.6 nM.

`C[C@@H](O)[C@H](NC(=O)[C@H]1CSSC[C@H](NC(=O)[C@@H](Cc2ccccc2)NC(=O)C(CCCC/N=C(\S)Nc2ccc3c(c2)C(=O)OC32c3ccc(O)cc3Oc3cc(O)ccc32)NC(=O)CN(CCN(CCN(CC(=O)O)CC(=O)O)CC(=O)O)CC(=O)O)C(=O)N[C@@H](Cc2ccc(O)cc2)C(=O)N[C@H](Cc2c[nH]c3ccccc23)C(=O)N[C@@H](CCCCN)C(=O)N[C@H]([C@@H](C)O)C(=O)N1)C(=O)O` (some centres undefined) yielded an IC50 at Somatostatin receptor of 10.3 nM.

As to `CSCC[C@H](NC(=O)[C@H](CC(C)C)NC(=O)[C@H](Cc1c[nH]cn1)NC(=O)CNC(=O)[C@@H](NC(=O)[C@H](C)NC(=O)[C@H](Cc1c[nH]c2ccccc12)NC(=O)[C@H](CCC(N)=O)NC(=O)[C@H](CCCCNC(=O)CN1CCN(CC(=O)O)CCN(CC(=O)O)CCN(CC(=O)O)CC1)NC(=S)Nc1ccc2c(c1)C(=O)OC21c2ccc(O)cc2Oc2cc(O)ccc21)C(C)C)C(N)=O`, the 50% inhibitory concentration (IC50) in experiment [1] amounted to 15 nM.

Take `C[C@@H](O)[C@H](NC(=O)[C@H]1CSSC[C@H](NC(=O)[C@@H](Cc2ccccc2)NC(=O)CC/N=C(\S)Nc2ccc3c(c2)C(=O)OC32c3ccc(O)cc3Oc3cc(O)ccc32)C(=O)N[C@@H](Cc2ccc(O)cc2)C(=O)N[C@H](Cc2c[nH]c3ccccc23)C(=O)N[C@@H](CCCCN)C(=O)N[C@H]([C@@H](C)O)C(=O)N1)C(=O)O`: the IC50 at Somatostatin receptor is greater than 1000 nM.

Turning to `C[C@@H](O)[C@H](NC(=O)[C@H]1CSSC[C@H](NC(=O)[C@@H](Cc2ccccc2)/N=C(/S)Nc2ccc3c(c2)C(=O)OC32c3ccc(O)cc3Oc3cc(O)ccc32)C(=O)N[C@@H](Cc2ccc(O)cc2)C(=O)N[C@H](Cc2c[nH]c3ccccc23)C(=O)N[C@@H](CCCCN)C(=O)N[C@H]([C@@H](C)O)C(=O)N1)C(=O)O`, the IC50 at Somatostatin receptor was determined as 9.9 nM.

For the molecule `CSCC[C@H](NC(=O)[C@H](CC(C)C)NC(=O)[C@H](Cc1c[nH]cn1)NC(=O)CNC(=O)[C@@H](NC(=O)[C@H](C)NC(=O)[C@H](Cc1c[nH]c2ccccc12)NC(=O)[C@H](CCC(N)=O)NC(=O)[C@@H](N)CCCCNC(=S)Nc1ccc2c(c1)C(=O)OC21c2ccc(O)cc2Oc2cc(O)ccc21)C(C)C)C(N)=O`, the IC50 in experiment [1] came out at 5.7 nM.

Regarding `CSCC[C@H](NC(=O)[C@H](CC(C)C)NC(=O)[C@H](Cc1c[nH]cn1)NC(=O)CNC(=O)[C@@H](NC(=O)[C@H](C)NC(=O)[C@H](Cc1c[nH]c2ccccc12)NC(=O)[C@H](CCC(N)=O)NC(=O)[C@H](CCCCN)NC(=O)CN(CCN(CCN(CC(=O)O)CC(=O)O)CC(=O)O)CC(=O)O)C(C)C)C(N)=O`, in experiment [1], the IC50 came to 410 nM.

`CSCC[C@H](NC(=O)[C@H](CC(C)C)NC(=O)[C@H](Cc1c[nH]cn1)NC(=O)CNC(=O)[C@@H](NC(=O)[C@H](C)NC(=O)[C@H](Cc1c[nH]c2ccccc12)NC(=O)[C@H](CCC(N)=O)NC(=O)CNC(=O)[C@H](CO)NC(=O)CNC(=O)[C@@H](N)CCCCN)C(C)C)C(N)=O` yielded an IC50 in experiment [1] of 4.8 nM.

`CSCC[C@H](NC(=O)[C@H](CC(C)C)NC(=O)[C@H](Cc1c[nH]cn1)NC(=O)CNC(=O)[C@@H](NC(=O)[C@H](C)NC(=O)[C@H](Cc1c[nH]c2ccccc12)NC(=O)[C@H](CCC(N)=O)NC(=O)CNC(=O)[C@H](CO)NC(=O)CNC(=O)[C@@H](N)CCCCNC(=S)Nc1ccc2c(c1)C(=O)OC21c2ccc(O)cc2Oc2cc(O)ccc21)C(C)C)C(N)=O` had an IC50 in experiment [1] of 9.6 nM.

Consider `CSCC[C@H](NC(=O)[C@H](CC(C)C)NC(=O)[C@H](Cc1c[nH]cn1)NC(=O)CNC(=O)[C@@H](NC(=O)[C@H](C)NC(=O)[C@H](Cc1c[nH]c2ccccc12)NC(=O)[C@H](CCC(N)=O)NC(=O)CNC(=O)[C@H](CO)NC(=O)CNC(=S)Nc1ccc2c(c1)C(=O)OC21c2ccc(O)cc2Oc2cc(O)ccc21)C(C)C)C(N)=O`, for which the IC50 in experiment [1] was 9.2 nM.

For `CSCC[C@H](NC(=O)[C@H](CC(C)C)NC(=O)[C@H](Cc1c[nH]cn1)NC(=O)CNC(=O)[C@@H](NC(=O)[C@H](C)NC(=O)[C@H](Cc1c[nH]c2ccccc12)NC(=O)[C@H](CCC(N)=O)NC(=O)[C@H](CCCCNC(=O)CN(CCN(CCN(CC(=O)O)CC(=O)O)CC(=O)O)CC(=O)O)NC(=O)CN(CCN(CCN(CC(=O)O)CC(=O)O)CC(=O)O)CC(=O)O)C(C)C)C(N)=O`, the IC50 in experiment [1] turned out to be 240 nM.

The molecule `CSCC[C@H](NC(=O)[C@H](CC(C)C)NC(=O)[C@H](Cc1cnc[nH]1)NC(=O)CNC(=O)[C@@H](NC(=O)[C@H](C)NC(=O)[C@H](Cc1c[nH]c2ccccc12)NC(=O)[C@@H](N)CCC(N)=O)C(C)C)C(N)=O` gave a 50% inhibitory concentration (IC50) in experiment [1] of 28.3 nM.

On to `CSCC[C@H](NC(=O)[C@H](CC(C)C)NC(=O)[C@H](Cc1c[nH]cn1)NC(=O)CNC(=O)[C@@H](NC(=O)[C@H](C)NC(=O)[C@H](Cc1c[nH]c2ccccc12)NC(=O)[C@H](CCC(N)=O)NC(=O)[C@H](CC(N)=O)NC(=O)CNC(=O)[C@H](Cc1ccc(O)cc1)NC(=O)[C@H](CCCN=C(N)N)NC(=O)[C@H](CCC(N)=O)NC(=O)[C@@H]1CCCN1C(=O)CN(CCN(CCN(CC(=O)O)CC(=O)O)CC(=O)O)CC(=O)O)C(C)C)C(N)=O`, for which the IC50 in experiment [1] stood at 4.7 nM.

`CSCC[C@H](NC(=O)[C@H](CC(C)C)NC(=O)[C@H](Cc1c[nH]cn1)NC(=O)CNC(=O)[C@@H](NC(=O)[C@H](C)NC(=O)[C@H](Cc1c[nH]c2ccccc12)NC(=O)[C@H](CCC(N)=O)NC(=O)CNC(=O)[C@H](CO)NC(=O)CNC(=O)[C@H](CCCCN)NC(=S)Nc1ccc2c(c1)C(=O)OC21c2ccc(O)cc2Oc2cc(O)ccc21)C(C)C)C(N)=O` registered an IC50 in experiment [1] of 15.6 nM.

In experiment [1], `CSCC[C@H](NC(=O)[C@H](CC(C)C)NC(=O)[C@H](Cc1c[nH]cn1)NC(=O)CNC(=O)[C@@H](NC(=O)[C@H](C)NC(=O)[C@H](Cc1c[nH]c2ccccc12)NC(=O)[C@H](CCC(N)=O)NC(=O)[C@H](CCCCNC(=S)Nc1ccc2c(c1)C(=O)OC21c2ccc(O)cc2Oc2cc(O)ccc21)NC(=S)Nc1ccc2c(c1)C(=O)OC21c2ccc(O)cc2Oc2cc(O)ccc21)C(C)C)C(N)=O` gave an IC50 of 9.5 nM.

Consider `CSCC[C@H](NC(=O)[C@H](CC(C)C)NC(=O)[C@H](Cc1c[nH]cn1)NC(=O)CNC(=O)[C@@H](NC(=O)[C@H](C)NC(=O)[C@H](Cc1c[nH]c2ccccc12)NC(=O)[C@H](CCC(N)=O)NC(=O)CNC(=O)[C@H](CO)NC(=O)CNC(=O)[C@H](CCCCNC(=S)Nc1ccc2c(c1)C(=O)OC21c2ccc(O)cc2Oc2cc(O)ccc21)NC(=S)Nc1ccc2c(c1)C(=O)OC21c2ccc(O)cc2Oc2cc(O)ccc21)C(C)C)C(N)=O`, for which the IC50 in experiment [1] came to 20.5 nM.

Regarding `CSCC[C@H](NC(=O)[C@H](CC(C)C)NC(=O)[C@H](Cc1c[nH]cn1)NC(=O)CNC(=O)[C@@H](NC(=O)[C@H](C)NC(=O)[C@H](Cc1c[nH]c2ccccc12)NC(=O)[C@H](CCC(N)=O)NC(=O)[C@@H](N)CCCCNC(=O)CN(CCN(CCN(CC(=O)O)CC(=O)O)CC(=O)O)CC(=O)O)C(C)C)C(N)=O`, in experiment [1], the IC50 is 4.8 nM.

In the case of `CSCC[C@H](NC(=O)[C@H](CC(C)C)NC(=O)[C@H](Cc1c[nH]cn1)NC(=O)CNC(=O)[C@@H](NC(=O)[C@H](C)NC(=O)[C@H](Cc1c[nH]c2ccccc12)NC(=O)[C@H](CCC(N)=O)NC(=S)Nc1ccc2c(c1)C(=O)OC21c2ccc(O)cc2Oc2cc(O)ccc21)C(C)C)C(N)=O`, in experiment [1], the IC50 was 3.2 nM.

Turning to `CSCC[C@H](NC(=O)[C@H](CC(C)C)NC(=O)[C@H](Cc1c[nH]cn1)NC(=O)CNC(=O)[C@@H](NC(=O)[C@H](C)NC(=O)[C@H](Cc1c[nH]c2ccccc12)NC(=O)[C@H](CCC(N)=O)NC(=O)[C@@H](N)CCCCN)C(C)C)C(N)=O`, in experiment [1], the IC50 amounted to 10.5 nM.

The molecule `CSCC[C@H](NC(=O)[C@H](CC(C)C)NC(=O)[C@H](Cc1c[nH]cn1)NC(=O)CNC(=O)[C@@H](NC(=O)[C@H](C)NC(=O)[C@H](Cc1c[nH]c2ccccc12)NC(=O)[C@H](CCC(N)=O)NC(=O)CNC(=O)[C@H](CO)NC(=O)CN)C(C)C)C(N)=O` showed an IC50 in experiment [1] of 7.6 nM.

`CSCC[C@H](NC(=O)[C@H](CC(C)C)NC(=O)[C@H](Cc1c[nH]cn1)NC(=O)CNC(=O)[C@@H](NC(=O)[C@H](C)NC(=O)[C@H](Cc1c[nH]c2ccccc12)NC(=O)[C@H](CCC(N)=O)NC(=O)[C@H](CCCCNC(=S)Nc1ccc2c(c1)C(=O)OC21c2ccc(O)cc2Oc2cc(O)ccc21)NC(=O)CN(CCN(CCN(CC(=O)O)CC(=O)O)CC(=O)O)CC(=O)O)C(C)C)C(N)=O`: the IC50 in experiment [1] turned out to be 276 nM.

Molecule `CSCC[C@H](NC(=O)[C@H](CC(C)C)NC(=O)[C@H](Cc1c[nH]cn1)NC(=O)CNC(=O)[C@@H](NC(=O)[C@H](C)NC(=O)[C@H](Cc1c[nH]c2ccccc12)NC(=O)[C@H](CCC(N)=O)NC(=O)[C@H](CCCCNC(=O)CN(CCN(CCN(CC(=O)O)CC(=O)O)CC(=O)O)CC(=O)O)NC(=S)Nc1ccc2c(c1)C(=O)OC21c2ccc(O)cc2Oc2cc(O)ccc21)C(C)C)C(N)=O` showed an IC50 in experiment [1] of 20 nM.

`CSCC[C@H](NC(=O)[C@H](CC(C)C)NC(=O)[C@H](Cc1c[nH]cn1)NC(=O)CNC(=O)[C@@H](NC(=O)[C@H](C)NC(=O)[C@H](Cc1c[nH]c2ccccc12)NC(=O)[C@H](CCC(N)=O)NC(=O)[C@H](CCCCN)NC(=S)Nc1ccc2c(c1)C(=O)OC21c2ccc(O)cc2Oc2cc(O)ccc21)C(C)C)C(N)=O` showed an IC50 in experiment [1] of 5.8 nM.

As usually defined, the IC50 is the concentration needed to halve the response being measured. A higher IC50 goes with weaker potency in that assay.
